Source: ChEMBL document CHEMBL3272345, “Specificity in enzyme inhibition. 3. Synthesis of 5-substituted 2,2-dimethyl-4-imidazolidinones as inhibitors of tyrosine decarboxylase and histidine decarboxylase” (1976)
Calls of active or inactive are those of the source. No cut-off for these calls is given here.

Experiments:
[1] = biological target: T1, Decarboxylase (Enterococcus faecalis) (UniProt Q8KXD2); test: Inhibition of Streptococcus faecalis tyrosine decarboxylase assessed as 14CO2 production using 5 mM L-phenylalanine-1-14C as substrate at 5 mM after 30 mins by scintillation counting analysis
T1 sequence (whole entry): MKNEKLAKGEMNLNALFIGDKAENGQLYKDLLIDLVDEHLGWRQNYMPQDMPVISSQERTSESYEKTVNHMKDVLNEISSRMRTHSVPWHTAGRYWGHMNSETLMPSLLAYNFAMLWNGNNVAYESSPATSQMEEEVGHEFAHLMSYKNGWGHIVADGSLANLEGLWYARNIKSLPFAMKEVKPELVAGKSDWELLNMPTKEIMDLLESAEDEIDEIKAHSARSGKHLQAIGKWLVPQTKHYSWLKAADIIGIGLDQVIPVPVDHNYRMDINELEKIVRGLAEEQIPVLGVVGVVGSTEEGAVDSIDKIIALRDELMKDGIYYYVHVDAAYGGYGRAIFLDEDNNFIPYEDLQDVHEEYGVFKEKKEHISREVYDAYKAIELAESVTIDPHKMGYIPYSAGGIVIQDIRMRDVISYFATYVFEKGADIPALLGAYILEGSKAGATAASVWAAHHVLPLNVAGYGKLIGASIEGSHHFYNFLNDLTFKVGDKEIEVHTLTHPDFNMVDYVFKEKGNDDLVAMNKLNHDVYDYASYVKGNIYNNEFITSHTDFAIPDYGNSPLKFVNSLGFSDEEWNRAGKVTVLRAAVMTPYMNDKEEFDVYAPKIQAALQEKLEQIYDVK
Procedure, shortened: (§1)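 Crude S. faecalis tyrosine decarboxylase acetone powder (0.5 mg) used as the phenylalanine decarboxylase. Buffer was citrate–phosphate/0.2 M NaPO₄ pH 5.5 with 0.5 mM pyridoxal 5-phosphate, and the substrate was L-phenylalanine-1-¹⁴C (10⁻² μCi/μmol). Inhibitor at 5 mM. Incubated at 37° with shaking, stopped by TCA. ¹⁴CO₂ absorbed 30 min into hyamine and counted by scintillation. Percent inhibition versus controls, average of triplicates.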

[2] = biological target: T1, Decarboxylase (Enterococcus faecalis); test: Inhibition of Streptococcus faecalis tyrosine decarboxylase assessed as 14CO2 production using 10 mM L-phenylalanine-1-14C as substrate at 5 mM after 20 mins by scintillation counting analysis; procedure, shortened: as §1
[3] = biological target: T1, Decarboxylase (Enterococcus faecalis); test: Inhibition of Streptococcus faecalis tyrosine decarboxylase assessed as 14CO2 production using 0.8 mM L-tyrosine-1-14C as substrate at 5 mM after 20 mins by scintillation counting analysis
Procedure, shortened: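 Crude acetone-powder enzyme from S. faecalis, 8 × 10⁻³ mg per 0.5 ml, in 0.075 M citrate–0.15 M phosphate pH 5.5 with 0.5 mM pyridoxal 5-phosphate. Substrate L-tyrosine-1-¹⁴C (2.85 × 10⁻¹ μCi/μmol). Inhibitor tested at 5 mM, 37° for 20 min, stopped with TCA. ¹⁴CO₂ trapped in hyamine hydroxide for 20 min and counted by scintillation. Percent inhibition versus no-inhibitor controls, mean of triplicate runs.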

[4] = system: Ileum; test: Inhibition of histamine-induced response in guinea pig ileum at 1 mM; assay type: functional; conditions: Cavia porcellus
[5] = biological target: T2, Histidine decarboxylase (Rattus norvegicus) (UniProt P16453); test: Inhibition of fetal rat histidine decarboxylase at 1 mM
T2 sequence (whole entry): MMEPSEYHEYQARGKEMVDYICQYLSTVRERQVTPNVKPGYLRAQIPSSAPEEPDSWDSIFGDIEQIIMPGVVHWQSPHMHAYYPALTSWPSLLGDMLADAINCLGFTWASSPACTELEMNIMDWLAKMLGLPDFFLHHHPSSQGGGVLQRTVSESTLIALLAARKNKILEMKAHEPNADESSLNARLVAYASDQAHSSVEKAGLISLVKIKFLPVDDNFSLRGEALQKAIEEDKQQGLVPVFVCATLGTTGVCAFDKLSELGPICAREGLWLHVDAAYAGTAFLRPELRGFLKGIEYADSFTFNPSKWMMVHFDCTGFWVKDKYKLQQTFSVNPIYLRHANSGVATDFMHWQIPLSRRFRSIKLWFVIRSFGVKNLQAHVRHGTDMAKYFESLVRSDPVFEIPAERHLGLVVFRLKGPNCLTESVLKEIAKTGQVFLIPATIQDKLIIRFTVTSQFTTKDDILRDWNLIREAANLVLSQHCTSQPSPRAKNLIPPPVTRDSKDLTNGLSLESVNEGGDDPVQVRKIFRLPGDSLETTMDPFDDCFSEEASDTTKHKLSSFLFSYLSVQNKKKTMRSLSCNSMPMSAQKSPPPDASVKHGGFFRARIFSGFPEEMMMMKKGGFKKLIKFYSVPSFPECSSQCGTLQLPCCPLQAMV

| inhibition [1] [%] | inhibition [2] [%] | inhibition [3] [%] | inhibition [5] | Structure (SMILES) | inhibition at 1000 µM [4] [%] |
| --- | --- | --- | --- | --- | --- |
| 9 | 7 |  |  | CC1(C)NC(=O)C(c2ccccc2)N1 (racemic) |  |
| 17 | 13 | 10 |  | CC1(C)NC(=O)C(Cc2ccccc2)N1 (racemic) |  |

Second part, the compound before the results:

| Structure (SMILES) | inhibition [1] [%] | inhibition [2] [%] | inhibition [3] [%] | inhibition [5] | inhibition at 1000 µM [4] [%] |
| --- | --- | --- | --- | --- | --- |
| CC1(C)NC(=O)[C@H](Cc2ccc(O)cc2)N1 | 39 | 31 | 38 |  |  |
| CC1(C)NC(=O)[C@H](Cc2cnc[nH]2)N1 | 27 | 24 |  | inactive | 57 |
| CC1(C)NC(=O)[C@H](Cc2c[nH]c3ccccc23)N1 | 42 | 33 |  |  |  |
